ChEMBL document CHEMBL1154674, “Synthesis and evaluation of three 18F-labeled aminophenylbenzothiazoles as amyloid imaging agents” (J Med Chem, 2009)
One block for each compound: values may come before it.

Legend:
Assay type in all cases: ADME, organism-based, Macaca mulatta
[1] = Drug level in normal rhesus monkey pons assessed as standard uptake value at 81.2 MBq, iv after 12 mins by microPET; conditions: in vivo, 0.2 h
[2] = Drug level in normal rhesus monkey pons assessed as standard uptake value at 81.2 MBq, iv after 37.5 mins by microPET; conditions: in vivo, 0.625 h
[3] = Drug level in normal rhesus monkey parietal cortex assessed as standard uptake value at 81.2 MBq, iv after 14 mins by microPET; conditions: in vivo
[4] = Drug level in normal rhesus monkey parietal cortex assessed as standard uptake value at 81.2 MBq, iv after 57.5 mins by microPET; conditions: in vivo
[5] = Drug level in normal rhesus monkey white matter assessed as standard uptake value at 81.2 MBq, iv after 57.5 mins by microPET; conditions: in vivo
[6] = Drug level in normal rhesus monkey thalamus assessed as standard uptake value at 81.2 MBq, iv after 27.5 mins by microPET; conditions: in vivo
[7] = Drug level in normal rhesus monkey thalamus assessed as standard uptake value at 81.2 MBq, iv after 42.5 mins by microPET; conditions: in vivo
[8] = Drug level in normal rhesus monkey frontal cortex assessed as standard uptake value at 81.2 MBq, iv after 22.5 mins by microPET; conditions: in vivo, 0.375 h
[9] = Drug level in normal rhesus monkey parietal cortex assessed as standard uptake value at 96.3 MBq, iv after 37.5 mins by microPET; conditions: in vivo, 0.625 h
[10] = Drug level in normal rhesus monkey parietal cortex assessed as standard uptake value at 96.3 MBq, iv after 165 mins by microPET; conditions: in vivo, 2.75 h
[11] = Drug level in normal rhesus monkey parietal cortex assessed as standard uptake value at 96.3 MBq, iv after 27.5 mins by microPET; conditions: in vivo
[12] = Drug level in normal rhesus monkey white matter assessed as standard uptake value at 96.3 MBq, iv after 165 mins by microPET; conditions: in vivo, 2.75 h
[13] = Drug level in normal rhesus monkey cerebellum assessed as standard uptake value at 96.3 MBq, iv after 6 mins by microPET; conditions: in vivo, 0.1 h
Outline: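 Single normal rhesus monkey; each tracer given iv via the vena saphena, with 1 day between tracer injections. Dynamic μPET ran 180 min (5×60 s, 5×120 s, 9×300 s, 12×600 s). Images were reconstructed by filtered back projection with a RAMP filter. Regional time-activity curves were expressed as SUV.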

[14] = Drug level in normal rhesus monkey pons assessed as standard uptake value at 96.3 MBq, iv after 22.5 mins by microPET; conditions: in vivo, 0.375 h
[15] = Drug level in normal rhesus monkey pons assessed as standard uptake value at 96.3 MBq, iv after 125 mins by microPET; conditions: in vivo
[16] = Drug level in normal rhesus monkey pons assessed as standard uptake value at 96.3 MBq, iv after 135 mins by microPET; conditions: in vivo, 2.25 h
[17] = Drug level in normal rhesus monkey frontal cortex assessed as standard uptake value at 96.3 MBq, iv after 6 mins by microPET; conditions: in vivo, 0.1 h
[18] = Drug level in normal rhesus monkey frontal cortex assessed as standard uptake value at 96.3 MBq, iv after 17.5 mins by microPET; conditions: in vivo
[19] = Drug level in normal rhesus monkey frontal cortex assessed as standard uptake value at 96.3 MBq, iv after 125 mins by microPET; conditions: in vivo
[20] = Drug level in normal rhesus monkey white matter assessed as standard uptake value at 96.3 MBq, iv after 37.5 mins by microPET; conditions: in vivo, 0.625 h
[21] = Drug level in normal rhesus monkey pons assessed as standard uptake value at 109.4 MBq, iv after 63 mins by microPET; conditions: in vivo, 1.05 h
[22] = Drug level in normal rhesus monkey cerebellum assessed as standard uptake value at 109.4 MBq, iv after 15.5 mins by microPET; conditions: in vivo
[23] = Drug level in normal rhesus monkey white matter assessed as standard uptake value at 109.4 MBq, iv after 111 mins by microPET; conditions: in vivo
[24] = Drug level in normal rhesus monkey white matter assessed as standard uptake value at 109.4 MBq, iv after 0.375 mins by microPET; conditions: in vivo, 22 s
[25] = Drug level in normal rhesus monkey parietal cortex assessed as standard uptake value at 109.4 MBq, iv after 32.5 mins by microPET; conditions: in vivo
[26] = Drug level in normal rhesus monkey parietal cortex assessed as standard uptake value at 109.4 MBq, iv after 69 mins by microPET; conditions: in vivo, 1.15 h
[27] = Drug level in normal rhesus monkey cerebellum assessed as standard uptake value at 152.9 MBq, iv after 2.5 mins by microPET; conditions: in vivo
Outline: (§1)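 One normal rhesus monkey received each tracer via the vena saphena, with 1 day between injections. Dynamic μPET ran 180 min for 18F tracers (5×60 s, 5×120 s, 9×300 s, 12×600 s) and 90 min for the 11C tracer (5×60 s, 5×120 s, 9×300 s, 3×600 s). Filtered back-projection reconstruction (RAMP filter) was used. Time-activity curves were drawn to give regional SUV.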

[28] = Drug level in normal rhesus monkey cerebellum assessed as standard uptake value at 152.9 MBq, iv after 22.5 mins by microPET; conditions: in vivo, 0.375 h; outline: as §1
[29] = Drug level in normal rhesus monkey cerebellum assessed as standard uptake value at 152.9 MBq, iv after 27.5 mins by microPET; conditions: in vivo
Outline: (§2)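 Single normal rhesus monkey; tracer given iv via the vena saphena, 1 day apart from the other tracer injections. Dynamic μPET ran 90 min (5×60 s, 5×120 s, 9×300 s, 3×600 s). Images were reconstructed by filtered back projection with a RAMP filter. Regional time-activity curves were expressed as SUV.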

[30] = Drug level in normal rhesus monkey frontal cortex assessed as standard uptake value at 152.9 MBq, iv after 42.5 mins by microPET; conditions: in vivo; outline: as §2
[31] = Drug level in normal rhesus monkey white matter assessed as standard uptake value at 152.9 MBq, iv after 0.5 mins by microPET; conditions: in vivo
[32] = Drug level in normal rhesus monkey white matter assessed as standard uptake value at 152.9 MBq, iv after 14 mins by microPET; conditions: in vivo
[33] = Drug level in normal rhesus monkey white matter assessed as standard uptake value at 152.9 MBq, iv after 57.5 mins by microPET; conditions: in vivo
[34] = Drug level in normal rhesus monkey white matter assessed as standard uptake value at 152.9 MBq, iv after 85 mins by microPET; conditions: in vivo
[35] = Drug level in normal rhesus monkey pons assessed as standard uptake value at 152.9 MBq, iv after 42.5 mins by microPET; conditions: in vivo
[36] = Drug level in normal rhesus monkey parietal cortex assessed as standard uptake value at 152.9 MBq, iv after 8 mins by microPET; conditions: in vivo

- SUV [1]: 5.701
- SUV [2]: 5.487
- SUV [3]: 4.798
- SUV [4]: 3.575
- SUV [5]: 3.796
- SUV [6]: 5.4
- SUV [7]: 5.578
- SUV [8]: 5.717
Structure (SMILES): CNc1ccc2nc(-c3ccc([18F])cc3)sc2c1

- SUV [9]: 1.84
- SUV [10]: 1.18
- SUV [11]: 1.99
- SUV [12]: 1.55
- SUV [13]: 1.72
- SUV [14]: 1.78
- SUV [15]: 1.88
- SUV [16]: 1.92
- SUV [17]: 1.97
- SUV [18]: 2.22
- SUV [19]: 1.54
- SUV [20]: 1.46
Structure (SMILES): CN(C)c1ccc2nc(-c3ccc([18F])cc3)sc2c1

- SUV [21]: 4.75
- SUV [22]: 4.94
- SUV [23]: 3.82
- SUV [24]: -0.01
- SUV [25]: 4.8
- SUV [26]: 4.1
Structure (SMILES): Nc1ccc2nc(-c3ccc([18F])cc3)sc2c1

- SUV [27]: 1.545
- SUV [28]: 1.502
- SUV [29]: 1.258
- SUV [30]: 0.84
- SUV [31]: 0.038
- SUV [32]: 1.428
- SUV [33]: 0.957
- SUV [34]: 0.878
- SUV [35]: 1.179
- SUV [36]: 2.207
Structure (SMILES): [11CH3]Nc1ccc(-c2nc3ccc(O)cc3s2)cc1 [PITTSBURGH COMPOUND B]
